Test results published in ChEMBL document CHEMBL5154790 (J Med Chem, 2022).
The source made the active and inactive calls. No cut-off for these calls is given here.

Tests used:
[1] = Cytotoxicity against human SH-SY5Y cells assessed as reduction in cell viability incubated for 24 hrs by propidium iodide staining based fluorescence analysis; assay type: toxicity; details: read-out: LD50
[2] = molecular target: Cholinesterase (Homo sapiens) (UniProt P06276); experiment: Inhibition of human recombinant BChE at 100 uM using butyrylthiocholine iodide as substrate preincubated for 20 mins followed by substrate addition and measured every 240 sec by Ellman's method relative to control
[3] = tested on: Mus musculus; experiment: Antineuroinflammatory activity in SAMP8 mouse assessed as decrease in NFkappaB protein expression hippocampus tissue at 2 mg/kg, po measured after 4 weeks by Western blot analysis; assay type: functional, organism-based
How it was run: (§1)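 SAMP8 mice received oral dosing daily for 4 weeks at 2 mg kg⁻¹ day⁻¹, with vehicle-treated SAMP8 mice as controls. Hippocampal protein levels were expressed relative to the SAMP8 control group, set to 100%; for tau this is the p-Tau (Ser396 and Ser404) ratio. Values are mean ± SEM, tested against control.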

[4] = tested on: Mus musculus; experiment: Antialzheimer activity against SAMP8 mouse assessed as increase in hippocampal sAPPalpha levels at 2 mg/kg, po measured after 4 weeks by Western blot analysis; assay type: functional, organism-based; how it was run: as §1
[5] = tested on: Mus musculus; experiment: Cognitive enhancing effect in SAMP8 mouse assessed as improvement of long term memory by measuring increased discrimination index at 2 mg/kg, po administered for 4 weeks by novel object recognition test; assay type: functional, organism-based
How it was run: (§2)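 SAMP8 mice were dosed orally once daily for 4 weeks at 2 mg kg⁻¹ day⁻¹; controls received vehicle. In the novel object recognition test, a familiarization phase preceded testing for short-term and long-term working memory. The discrimination index scores the ability to distinguish a known from a new object. Values are mean ± SEM.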

[6] = tested on: Mus musculus; experiment: Antineuroinflammatory activity in SAMP8 mouse assessed as decrease in Gfap gene expression hippocampus tissue at 2 mg/kg, po measured after 4 weeks by RT-PCR analysis; assay type: functional, organism-based
How it was run: (§3)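 Hippocampal gene expression was measured by real-time PCR in SAMP8 mice after daily oral treatment for 4 weeks (2 mg kg⁻¹ day⁻¹), compared with vehicle-treated SAMP8 controls. Values are mean ± SEM.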

[7] = tested on: Mus musculus; experiment: Antialzheimer activity against SAMP8 mouse assessed as reduction in tau phosphorylation ar Ser396 residue at 2 mg/kg, po measured after 4 weeks by Western blot analysis; assay type: functional, organism-based; how it was run: as §1
[8] = tested on: Mus musculus; experiment: Antineuroinflammatory activity in SAMP8 mouse assessed as increase in synaptophysin expression in hippocampus tissue at 2 mg/kg, po measured after 4 weeks by Western blot analysis; assay type: functional, organism-based; how it was run: as §1
[9] = tested on: Mus musculus; experiment: Cognitive enhancing effect in SAMP8 mouse assessed as improvement of short term memory by measuring discrimination index at 2 mg/kg, po administered for 4 weeks by novel object recognition test; assay type: functional, organism-based; how it was run: as §2
[10] = tested on: Mus musculus; experiment: Antialzheimer activity against SAMP8 mouse assessed as decrease in hippocampal sAPPbeta levels at 2 mg/kg, po measured after 4 weeks by Western blot analysis; assay type: functional, organism-based; how it was run: as §1
[11] = tested on: Mus musculus; experiment: Antineuroinflammatory activity in SAMP8 mouse assessed as decrease in IL-6 gene expression hippocampus tissue at 2 mg/kg, po measured after 4 weeks by RT-PCR analysis; assay type: functional, organism-based; how it was run: as §3
[12] = tested on: Mus musculus; experiment: Antineuroinflammatory activity in SAMP8 mouse assessed as decrease in IL-1beta gene expression hippocampus tissue at 2 mg/kg, po measured after 4 weeks by RT-PCR analysis; assay type: functional, organism-based; how it was run: as §3
[13] = tested on: Mus musculus; experiment: Cognitive enhancement effect […] of SAMP8 mouse assessed as increase in novelty discrimination index at 2 mg/kg, po administered 4 weeks by Novel object recognition test; assay type: functional, organism-based; how it was run: as §2

Chain of Cholinesterase (Homo sapiens) (P06276 whole entry): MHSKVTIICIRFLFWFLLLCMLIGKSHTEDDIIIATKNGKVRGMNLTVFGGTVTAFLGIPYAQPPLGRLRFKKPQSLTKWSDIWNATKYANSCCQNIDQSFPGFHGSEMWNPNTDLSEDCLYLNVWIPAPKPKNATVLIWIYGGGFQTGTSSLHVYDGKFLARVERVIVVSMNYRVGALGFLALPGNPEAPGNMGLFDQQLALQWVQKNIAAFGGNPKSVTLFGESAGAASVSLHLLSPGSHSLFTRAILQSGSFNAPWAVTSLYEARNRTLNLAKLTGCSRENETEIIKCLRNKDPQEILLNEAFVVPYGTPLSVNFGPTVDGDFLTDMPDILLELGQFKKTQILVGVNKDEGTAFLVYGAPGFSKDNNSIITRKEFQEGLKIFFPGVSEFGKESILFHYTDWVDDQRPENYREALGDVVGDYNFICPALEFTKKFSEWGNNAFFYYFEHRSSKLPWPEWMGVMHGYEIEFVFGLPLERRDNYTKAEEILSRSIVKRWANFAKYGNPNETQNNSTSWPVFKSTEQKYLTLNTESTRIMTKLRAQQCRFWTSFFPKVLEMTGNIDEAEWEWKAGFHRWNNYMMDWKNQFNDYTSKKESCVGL

SMILES: O=C(Nc1ccc(OC(F)(F)F)cc1)NC1CCN(C(=O)CCNc2c3c(nc4cc(Cl)ccc24)CCCC3)CC1
- CC50 at 24 h [1]: 92.8 µM

SMILES: CC1=C[C@@H]2Cc3nc4cc(Cl)ccc4c(NCCCCC(=O)N4CCC(NC(=O)Nc5ccc(OC(F)(F)F)cc5)CC4)c3[C@H](C1)C2
- CC50 at 24 h [1]: > 100 µM

SMILES: CC(=O)N1CCC(NC(=O)Nc2ccc(OC(F)(F)F)cc2)CC1
- inhibition [2]: < 10%

SMILES: O=C(Nc1ccc(OC(F)(F)F)cc1)NC1CCN(C(=O)CCCNc2c3c(nc4cc(Cl)ccc24)CCCC3)CC1
- CC50 at 24 h [1]: > 100 µM

SMILES: O=C(Nc1ccc(OC(F)(F)F)cc1)NC1CCN(C(=O)CCCCNc2c3c(nc4cc(Cl)ccc24)CCCC3)CC1
- Activity [3]: Active
- CC50 at 24 h [1]: > 100 µM
- Activity [4]: Active
- Activity [5]: Active
- Activity [6]: Active
- Activity [7]: Active
- Activity [8]: Active
- Activity [9]: Active
- Activity [10]: Active
- Activity [11]: Active
- Activity [12]: Active
- Activity [13]: Active
